Holding throughout (type): functional
The subject of assay [1] is Mus musculus. In words: The compound was evaluated for the serum interferon response from a single 800 mg/kg intraperitoneal administration in vesicular stomatitis virus on […] cells; range 50-500. In a few lines:
(§1)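 Mice got a single ip 800 mg/kg dose. Blood was drawn 3, 6, 8 and 12 h later from five mice per group and pooled. Interferon titer was measured by plaque reduction with vesicular stomatitis virus on L929 cells. Titer is the reciprocal serum dilution cutting plaques by 50% versus untreated cultures. Peak response within 24 h was banded: ≥2000, ~500-1000, ~50-500, ~10-50 U/mL.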

Assay [2] relates to Semliki Forest virus. Description: Antiviral activity against Forest virus (SFV). In a few lines: (§2)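 ICR or CD-1 mice of both sexes got one drug dose by the route in the line (ip, po or sc). The drug was a suspension in 0.9% NaCl or in a CMC/polysorbate 80/benzyl alcohol/NaCl vehicle. […] Deaths were recorded daily for 6 days, 24 mice/group. ED50 is the minimal dose protecting 50% of mice, by probit analysis.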

Assay [3] deals with Semliki Forest virus. In words: Effective dose administered perorally againist Forest virus infected mice. As to conditions: po. In a few lines: as §2
Assay [4] has as its system Semliki Forest virus. Description: Effective dose administered subcutaneously againist Forest virus infected mice. As to conditions: sc. The gist of the method: as §2
Assay [5] relates to Human alphaherpesvirus 1. In words: Intraperitoneal administration against herpes simplex virus type-1 (HSV-1) infected mice. The gist of the method: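 ICR or CD-1 mice got drug ip in saline as the total daily dose (mg/kg/day). It was split into doses at -40, -28, -20, -3 and +3 h relative to ip inoculation with 5.6×10^4 pfu HSV-1. Mice were followed for 22 days, 15/group. Protection index = (control mortality − treated mortality)/control mortality; >0.25 counted active. Only the lowest protective dose is recorded.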

Assay [6] relates to Mus musculus. In words: The compound was evaluated for the serum interferon response from a single 800 mg/kg intraperitoneal administration in vesicular stomatitis virus on […] cells; Range 50-500 units/mL. In a few lines:
as §1

Where only a bound is given, the exact number is not on record here.

From ChEMBL document CHEMBL1123103, “Pyrimidinones. 1. 2-Amino-5-halo-6-aryl-4(3H)-pyrimidinones. Interferon-inducing antiviral agents” (1985) come the findings set out here.

What is called ED50 is the midpoint of the dose-response relation. Read a high ED50 as a need for a large dose. Turning to `Nc1nc(O)c(Br)c(-c2cccc(Br)c2)n1`, in assay [1], the IFN was found to be 500 mL. For the same compound, the ED50 in assay [2] was 110 mg/kg; in assay [3], above 400 mg/kg; in assay [4], above 400 mg/kg. Moreover, the Protection index in assay [5] came out at 0.47.
`Nc1nc(O)c(Br)c(-c2cccc(C(F)(F)F)c2)n1` registered an IFN in assay [6] of 50 mL. The ED50 in assay [2] was 200 mg/kg; in assay [3], above 400 mg/kg; in assay [4], above 400 mg/kg. This compound returned a Protection index in assay [5] of 0.53.
